{"source": "ChEMBL document CHEMBL1128682", "about": "“Design and synthesis of new naphthalenic derivatives as ligands for 2-[125I]iodomelatonin binding sites” (J Med Chem, 1995)", "key": {"Melatonin receptor [1]": {"molecular_target": "T1, Melatonin receptor (Gallus gallus, UniProt P49288+P51050+P49285)", "assay": "Competitive binding by the displacement of 2-[125I]- Iodomelatonin binding from melatonin receptors in chicken brain membranes", "assay_type": "cell membranes, Membrane", "method_in_brief": "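Whole chicken brain (Redbro, 4 months) homogenized in ice-cold 50 mM Tris-HCl pH 7.4, washed twice by centrifugation, and resuspended at 5 mg protein/mL. Filtration through PEI-soaked glass fiber filters, then gamma counting. Nonspecific binding defined with 10 μM 2-iodomelatonin. Triplicates. Ki from IC50 by Cheng-Prusoff; one or two determinations.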"}, "Melatonin receptor [2]": {"molecular_target": "T1, Melatonin receptor", "assay": "Effect of compound on Melatonin receptor in chicken brain in the presence of GTP-gamma-S"}, "Melatonin receptor [3]": {"molecular_target": "T1, Melatonin receptor", "assay": "Effect of compound on Melatonin receptor in chicken brain in the presence of MnCl2"}}, "data": [{"smiles": "COc1ccc2ccc(OC)c(CCNC(=O)C(F)(F)F)c2c1", "values": [{"measurement": "Ki", "setting": "Melatonin receptor [1]", "value": 0.4, "unit": "nM"}]}, {"smiles": "COc1ccccc1CCNC(C)=O", "values": [{"measurement": "Ki", "setting": "Melatonin receptor [1]", "value": 213, "unit": "nM"}]}, {"smiles": "COc1ccc2ccc(OC)c(CCNC(C)=O)c2c1", "values": [{"measurement": "Ki", "setting": "Melatonin receptor [1]", "value": 0.1, "unit": "nM"}]}, {"smiles": "COc1ccc(OC)c(CCNC(C)=O)c1", "values": [{"measurement": "Ki", "setting": "Melatonin receptor [1]", "value": 69.9, "unit": "nM"}]}, {"smiles": "COc1cccc(CCNC(C)=O)c1", "values": [{"measurement": "Ki", "setting": "Melatonin receptor [1]", "value": 253, "unit": "nM"}]}, {"smiles": "CC(=O)NCCc1ccccc1Cl", "values": [{"measurement": "Ki", "setting": "Melatonin receptor [1]", "value": "> 1000", "unit": "nM"}]}, {"smiles": "COc1ccc(Br)cc1CCNC(C)=O", "values": [{"measurement": "Ki", "setting": "Melatonin receptor [1]", "value": 42, "unit": "nM"}]}, {"smiles": "CCC(=O)NCCc1cc(OC)ccc1OC", "values": [{"measurement": "Ki", "setting": "Melatonin receptor [1]", "value": 17.5, "unit": "nM"}]}, {"smiles": "CCC(=O)NCCc1cc(Br)ccc1OC", "values": [{"measurement": "Ki", "setting": "Melatonin receptor [1]", "value": 8, "unit": "nM"}]}, {"smiles": "CCCC(=O)NCCc1c(OC)ccc2ccccc12", "values": [{"measurement": "Ki", "setting": "Melatonin receptor [1]", "value": 1.37, "unit": "nM"}]}, {"smiles": "COc1ccc(C)cc1CCNC(C)=O", "values": [{"measurement": "Ki", "setting": "Melatonin receptor [1]", "value": 192, "unit": "nM"}]}, {"smiles": "COc1ccc(OC)c(CCNC(=O)C2CC2)c1", "values": [{"measurement": "Ki", "setting": "Melatonin receptor [1]", "value": 386, "unit": "nM"}]}, {"smiles": "CCC(=O)NCCc1c(OC)ccc2ccc(OC)cc12", "values": [{"measurement": "Ki", "setting": "Melatonin receptor [1]", "value": 0.07, "unit": "nM"}]}, {"smiles": "COc1ccc2ccccc2c1CC(C)NC(=O)C(F)(F)F", "note": "(stereo not given)", "values": [{"measurement": "Ki", "setting": "Melatonin receptor [1]", "value": "> 1000", "unit": "nM"}]}, {"smiles": "CCC(=O)NCCc1c(OC)ccc2ccccc12", "values": [{"measurement": "Ki", "setting": "Melatonin receptor [2]", "value": 2.86, "unit": "nM"}, {"measurement": "Ki", "setting": "Melatonin receptor [3]", "value": 0.297, "unit": "nM"}, {"measurement": "Ki", "setting": "Melatonin receptor [1]", "value": 0.68, "unit": "nM"}]}, {"smiles": "COc1ccc2ccccc2c1CCNC(=O)C(F)(F)F", "values": [{"measurement": "Ki", "setting": "Melatonin receptor [1]", "value": 0.54, "unit": "nM"}]}, {"smiles": "CCCCC(=O)NCCc1cc(OC)ccc1OC", "values": [{"measurement": "Ki", "setting": "Melatonin receptor [1]", "value": "> 1000", "unit": "nM"}]}, {"smiles": "CCc1ccc(OC)c(CCNC(C)=O)c1", "values": [{"measurement": "Ki", "setting": "Melatonin receptor [1]", "value": 217, "unit": "nM"}]}, {"smiles": "COc1ccc2ccccc2c1CCNC(C)=O", "values": [{"measurement": "Ki", "setting": "Melatonin receptor [1]", "value": 2.68, "unit": "nM"}]}, {"smiles": "CC(=O)NCCc1ccc(Cl)cc1", "values": [{"measurement": "Ki", "setting": "Melatonin receptor [1]", "value": "> 1000", "unit": "nM"}]}, {"smiles": "COc1ccc2ccccc2c1CC(C)NC(C)=O", "note": "(stereo not given)", "values": [{"measurement": "Ki", "setting": "Melatonin receptor [1]", "value": 421, "unit": "nM"}]}, {"smiles": "CC(=O)NCCc1cccc(Cl)c1", "values": [{"measurement": "Ki", "setting": "Melatonin receptor [1]", "value": "> 1000", "unit": "nM"}]}, {"smiles": "CC(=O)NCCc1cccc(F)c1", "values": [{"measurement": "Ki", "setting": "Melatonin receptor [1]", "value": "> 1000", "unit": "nM"}]}, {"smiles": "COc1ccc2ccc(OC)c(CCNC(=O)C3CC3)c2c1", "values": [{"measurement": "Ki", "setting": "Melatonin receptor [1]", "value": 0.05, "unit": "nM"}]}, {"smiles": "CC(=O)NCCc1cccc2ccccc12", "values": [{"measurement": "Ki", "setting": "Melatonin receptor [1]", "value": 321, "unit": "nM"}]}, {"smiles": "CCCCC(=O)NCCc1c(OC)ccc2ccccc12", "values": [{"measurement": "Ki", "setting": "Melatonin receptor [1]", "value": 237, "unit": "nM"}]}, {"smiles": "COc1ccc2ccccc2c1CCNC(=O)C1CC1", "values": [{"measurement": "Ki", "setting": "Melatonin receptor [1]", "value": 19.4, "unit": "nM"}]}, {"smiles": "COc1ccc(CCNC(C)=O)cc1", "values": [{"measurement": "Ki", "setting": "Melatonin receptor [1]", "value": "> 1000", "unit": "nM"}]}]}
